Test results taken from ChEMBL document CHEMBL2429751, “Diterpenoids and sesquiterpenoids from the roots of Illicium majus” (J Nat Prod, 2013).
Active and inactive are the calls of the source. No cut-off for these calls is given here.

Experiments:
[1] = system: Vero; experiment: Cytotoxicity against African green monkey Vero cells after 48 hrs by Reed-Muench analysis; format: cell-based; parameters: unit not given here; conditions: chlorocebus sabaeus
Outline: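 Vero cells were seeded and, after 24 h, exposed to graded compound concentrations for 48 h at 37 °C under 5% CO2. Cell damage was scored microscopically as CPE, and TC50 was calculated by Reed–Muench analysis.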

[2] = system: Coxsackievirus B3; experiment: Antiviral activity against Coxsackievirus B3 infected in African green monkey Vero cells assessed as protection against virus-induced cytopathic effect after 48 hrs by Reed-Muench analysis; format: functional, organism-based; parameters: unit not given here
Outline: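 Confluent Vero monolayers were infected with 100 TCID50 Cox B3 and allowed 1 h adsorption at 37 °C. Cells were PBS-washed, then kept at 37 °C in maintenance medium with 2% FBS, with or without graded compound concentrations. CPE was scored once virus controls reached 4+, and IC50 was derived by Reed–Muench analysis.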

[3] = system: Coxsackievirus B3; experiment: Selectivity index, ratio of TC50 for African green monkey Vero cells to IC50 for Coxsackievirus B3; format: toxicity, cell-based; conditions: read-out: Selectivity Index
Outline: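 SI is TC50/IC50. TC50 comes from 48 h Vero CPE cytotoxicity and IC50 from Cox B3 (100 TCID50) CPE inhibition in Vero cells, both by Reed–Muench analysis.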

IC50 [2] | Structure (SMILES) | TC50 [1] | selectivity ratio [3] | Activity [2]
22.2 | C[C@](O)(CO)c1ccc2c(c1)CC[C@H]1[C@@](C)(C(=O)O)CCC[C@]21C | 138.7 | 6.2 | –
66.7 | CC1=C(C(=O)O[C@@]23OC[C@]4(C)[C@@]5(O)CC[C@@H](C)[C@@]5(CC(=O)[C@]24C)[C@H]3O)CCC1=O | 200 | 3 | –
17.4 | C[C@H](CO)c1ccc2c(c1)CC[C@H]1[C@@](C)(C(=O)O)CCC[C@]21C | 138.7 | 8 | –
51.7 | C[C@@]12COC(=O)[C@]1(C)[C@@H](O)[C@@]13CC(=O)O[C@@]21CC=C3CO[C@@H]1O[C@H](CO)[C@@H](O)[C@H](O)[C@H]1O | 200 | 3.9 | –
– | CC(C)c1ccc2c(c1)CC[C@H]1[C@@](C)(C(=O)O)CCC[C@]21C | – | 6.7 | –
– | C[C@]1(CO)CCC[C@]2(C)c3ccc([C@](C)(O)CO)cc3CC[C@@H]12 | – | – | inactive
– | C[C@]1(CO)CCC[C@]2(C)c3ccc([C@@](C)(O)CO)cc3CC[C@@H]12 | – | – | inactive
– | CC(C)(O)c1ccc2c(c1)C(=O)C[C@H]1[C@@](C)(CO)CCC[C@]21C | – | – | inactive
– | C[C@@]12COC(=O)[C@]1(C)[C@@H](OC(=O)c1ccccc1)[C@]13CC(=O)O[C@@]1(C)CC[C@]23O | – | – | inactive
– | CC(C)(O)c1ccc2c(c1)C(=O)C[C@H]1[C@@](C)(C(=O)O)CCC[C@]21C | – | 3.9 | –
12.8 | C[C@@H](CO)c1ccc2c(c1)CC[C@H]1[C@@](C)(C(=O)O)CCC[C@]21C | 66.7 | 5.2 | –
– | C[C@@H]1CC[C@@]23O[C@@]4(O)C[C@@]12[C@@H](O)C(=O)OC[C@@]3(CO[C@@H]1O[C@H](CO)[C@@H](O)[C@H](O)[C@H]1O)[C@@]4(C)O | – | – | inactive
66.7 | C[C@@H]1CC[C@@]23O[C@@]4(O)C[C@@]12[C@@H](O)C(=O)OC[C@@]3(CO)[C@@]4(C)O | 200 | 3 | –
